In data set [1] the test system is Mus musculus. The data set is described as follows: Anticonvulsant activity in corneally kindled mouse assessed as protection against seizure at 28 mg/kg, ip. In kind it is functional, organism-based. Also noted: dose 28 mg/kg. The gist of the method:
(§1)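 Corneally kindled mouse seizure model with ip dosing. Protection was scored in 4 animals, and the average seizure score was recorded.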

Data set [2] has as its system Mus musculus. Put plainly: Anticonvulsant activity in ip dosed albino CF-1 mouse assessed as protection against 6 Hz psychomotor seizure measured at 1 hr. In kind it is functional. Conditions: albino CF-1, ip. The procedure, abridged:
(§2)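 Screened under the NINDS ASP in male albino Carworth Farms No. 1 mice (ip) or male albino Sprague-Dawley rats (ip or po), using MES, 6 Hz (32 mA) and subcutaneous pentylenetetrazol seizure tests. Initial qualitative tests used preset doses (e.g., 30, 50, 100 mg/kg). ED50 values with 95% confidence intervals came from dose–response data collected at the time of peak effect.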

Data set [3] deals with Mus musculus. Put plainly: Anticonvulsant activity in ip dosed albino CF-1 mouse assessed as protection against maximal electroshock-induced seizures measured at 0.5 hrs. In kind it is functional. The following applies: albino CF-1, ip. The procedure, abridged: as §2
Background: Protection in the maximal electroshock model is a classic sign of anticonvulsant action.

Data set [4] in a line: Toxicity in ip dosed albino CF-1 mouse assessed as neurological impairment measured at 0.25 hrs by rotorod test. In kind it is organism-based. The following applies: in vivo. The procedure, abridged: (§3)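 Male albino Carworth Farms No. 1 mice dosed intraperitoneally under the NINDS Anticonvulsant Screening Program; neurological impairment scored by rotorod test. Qualitative screens used preset doses (e.g., 30, 100 mg/kg); where activity was sufficient, dose–response curves were run at time of peak effect to give TD50 in mg/kg with 95% confidence intervals.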

The subject of data set [5] is Mus musculus. Put plainly: Anticonvulsant activity in ip dosed albino CF-1 mouse assessed as protection against subcutaneous metrazol-induced seizure measured at 0.25 hrs. Conditions: albino CF-1, 0.25 h. The data set is classed as functional. The procedure, abridged: as §2
Data set [6] deals with T1, Alpha-1D adrenergic receptor (Homo sapiens) (UniProt P25100).
T1 sequence (whole entry): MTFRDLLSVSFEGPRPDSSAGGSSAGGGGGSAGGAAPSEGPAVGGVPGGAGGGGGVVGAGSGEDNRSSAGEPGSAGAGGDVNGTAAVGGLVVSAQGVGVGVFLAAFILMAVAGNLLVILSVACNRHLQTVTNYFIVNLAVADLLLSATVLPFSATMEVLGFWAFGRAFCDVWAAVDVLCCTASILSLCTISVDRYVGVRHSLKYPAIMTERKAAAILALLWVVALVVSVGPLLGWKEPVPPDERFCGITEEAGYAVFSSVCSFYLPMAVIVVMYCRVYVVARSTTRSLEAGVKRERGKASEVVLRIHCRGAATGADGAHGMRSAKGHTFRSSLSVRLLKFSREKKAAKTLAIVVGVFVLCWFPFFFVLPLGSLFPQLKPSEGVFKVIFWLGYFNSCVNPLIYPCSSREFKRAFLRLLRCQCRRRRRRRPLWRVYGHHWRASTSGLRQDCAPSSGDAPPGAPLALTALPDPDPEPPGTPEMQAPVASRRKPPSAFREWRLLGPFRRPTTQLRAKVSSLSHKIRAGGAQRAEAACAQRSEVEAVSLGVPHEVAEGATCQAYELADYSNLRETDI
Put plainly: Inhibition of adrenergic alpha-1D receptor (unknown origin) at 10 uM relative to control.

The subject of data set [7] is Mus musculus. The data set is described as follows: Anticonvulsant activity in corneally kindled mouse assessed as protection against seizure at 78 mg/kg, ip. In kind it is functional, organism-based. Also noted: dose 78 mg/kg. The procedure, abridged: as §1
Data set [8] has as its system Mus musculus. The data set is described as follows: Anticonvulsant activity in ip dosed albino CF-1 mouse assessed as protection against maximal electroshock-induced seizures measured at 0.25 hrs. Conditions: albino CF-1, ip. In kind it is functional. The procedure, abridged: as §2
Data set [9] deals with 5-hydroxytryptamine receptor 1B (Homo sapiens) (UniProt P28222). The data set is described as follows: Inhibition of 5-HT1B receptor (unknown origin) at 10 uM relative to control.
Chain of 5-hydroxytryptamine receptor 1B (Homo sapiens) (P28222 whole entry): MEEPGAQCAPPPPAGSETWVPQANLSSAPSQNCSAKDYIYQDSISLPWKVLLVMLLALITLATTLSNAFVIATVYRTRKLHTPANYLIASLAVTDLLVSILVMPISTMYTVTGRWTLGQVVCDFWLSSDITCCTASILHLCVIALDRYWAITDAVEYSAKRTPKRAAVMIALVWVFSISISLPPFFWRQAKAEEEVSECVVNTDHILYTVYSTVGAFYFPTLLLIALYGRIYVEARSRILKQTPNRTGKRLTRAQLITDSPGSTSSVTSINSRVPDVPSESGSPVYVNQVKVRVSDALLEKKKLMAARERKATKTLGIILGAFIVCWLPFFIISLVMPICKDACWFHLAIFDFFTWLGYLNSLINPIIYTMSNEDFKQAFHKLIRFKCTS
Data set [10] can be described thus: Toxicity in ip dosed albino CF-1 mouse assessed as neurological impairment measured at 0.25 to 4 hrs by rotorod test. Conditions: in vivo. In kind it is organism-based. The gist of the method:
as §3
On the technique in general: Falling from the rotarod earlier than controls is read as motor impairment.

Data set [11] addresses T2, Alpha-1A adrenergic receptor (Homo sapiens) (UniProt P35348).
T2 sequence (whole entry): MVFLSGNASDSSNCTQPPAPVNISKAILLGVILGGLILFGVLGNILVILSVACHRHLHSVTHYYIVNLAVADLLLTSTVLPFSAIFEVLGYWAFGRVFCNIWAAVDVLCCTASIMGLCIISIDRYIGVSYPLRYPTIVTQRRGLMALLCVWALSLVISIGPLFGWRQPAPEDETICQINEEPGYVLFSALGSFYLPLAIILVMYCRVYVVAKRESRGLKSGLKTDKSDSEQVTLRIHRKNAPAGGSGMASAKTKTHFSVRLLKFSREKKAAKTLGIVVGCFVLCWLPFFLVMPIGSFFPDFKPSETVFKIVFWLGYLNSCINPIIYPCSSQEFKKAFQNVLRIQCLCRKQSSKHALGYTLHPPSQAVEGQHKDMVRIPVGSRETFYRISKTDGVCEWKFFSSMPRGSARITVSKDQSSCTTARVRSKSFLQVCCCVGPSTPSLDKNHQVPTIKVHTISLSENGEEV
The data set is described as follows: Inhibition of adrenergic alpha-1A receptor (unknown origin) at 10 uM relative to control.

Data set [12] concerns the target D(2) dopamine receptor (Homo sapiens) (UniProt P14416). The data set is described as follows: Inhibition of dopaminergic D2 receptor (unknown origin) at 10 uM relative to control.
Data set [13] deals with Mus musculus. Put plainly: Anticonvulsant activity in albino CF-1 mouse assessed as protection against maximal electroshock-induced seizures at 100 mg/kg, ip. In kind it is functional, organism-based. Also noted: dose 100 mg/kg. The procedure, abridged: as §2
The subject of data set [14] is Rattus norvegicus. The data set is described as follows: Anticonvulsant activity in ip dosed albino Sprague-Dawley rat assessed as protection against maximal electroshock-induced seizures measured at 0.25 to 4 hrs. The data set is classed as functional. The gist of the method:
as §2

For data set [15], the system named is Mus musculus. Put plainly: Anticonvulsant activity in ip dosed albino CF-1 mouse assessed as protection against maximal electroshock-induced seizures measured at 0.25 to 0.5 hrs. The data set is classed as functional. Conditions: albino CF-1, ip. The procedure, abridged:
as §2

Data set [16] relates to Mus musculus. The data set is described as follows: Anticonvulsant activity in ip dosed albino CF-1 mouse assessed as protection against 6 Hz psychomotor seizure measured at 0.5 hrs. The data set is classed as functional. The following applies: albino CF-1, ip. The procedure, abridged:
as §2

Data set [17] relates to Mus musculus. The data set is described as follows: Anticonvulsant activity in ip dosed albino CF-1 mouse assessed as protection against maximal electroshock-induced seizures measured at 0.5 to 2 hrs. The data set is classed as functional. The following applies: albino CF-1, ip. The procedure, abridged: as §2
Data set [18] in a line: Toxicity in ip dosed albino CF-1 mouse assessed as neurological impairment measured at 0.5 to 2 hrs by rotorod test. In kind it is organism-based. Conditions: in vivo. The procedure, abridged:
as §3

The species named for data set [19] is Rattus norvegicus. The data set is described as follows: Inhibition of Na+ channel in rat embryonic cortical neurons assessed as hyperpolarizing shift of current at 10 uM by whole-cell voltage clamp assay.
The nature of data set [20]: Toxicity in ip dosed albino Sprague-Dawley rat assessed as behavioral changes measured at 0.5 hrs. Conditions: in vivo. In kind it is organism-based. The procedure, abridged:
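Male albino Sprague-Dawley rats given compound intraperitoneally or orally (NINDS ASP); neurological impairment judged from behavioral toxicity effects. Preset screening doses (e.g., 30 mg/kg); for adequately active compounds, TD50 (mg/kg, 95% confidence intervals) derived from dose–effect data at time of peak effect.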

Data set [21] is filed under the species Rattus norvegicus. Put plainly: Induction of voltage-dependent Na+ channel fast inactivation in rat embryonic cortical neurons at 10 uM by whole-cell voltage clamp assay (reference value: - 51.1 +/- 1.4 mV).
For data set [22], the species on record is Rattus norvegicus. The data set is described as follows: Inhibition of Na+ channel in rat embryonic cortical neurons assessed as frequency-dependent decrease in current amplitude at 10 uM at -80 mV holding potential by whole-cell voltage clamp assay.
Data set [23] in a line: Cytotoxicity against rat embryonic cortical neurons assessed as loss of membrane integrity at 20 uM. The following applies: cortical neurone.
Data set [24] relates to Rattus norvegicus. The data set is described as follows: Anticonvulsant activity in ip dosed albino Sprague-Dawley rat assessed as protection against maximal electroshock-induced seizures measured at 0.5 hrs. In kind it is functional. The gist of the method: as §2

SMILES strings stand for the structures. Active and inactive are the calls of the source. The rule behind the calls is not given here. Bounds are passed on as bounds.

Chain of D(2) dopamine receptor (Homo sapiens) (P14416 whole entry): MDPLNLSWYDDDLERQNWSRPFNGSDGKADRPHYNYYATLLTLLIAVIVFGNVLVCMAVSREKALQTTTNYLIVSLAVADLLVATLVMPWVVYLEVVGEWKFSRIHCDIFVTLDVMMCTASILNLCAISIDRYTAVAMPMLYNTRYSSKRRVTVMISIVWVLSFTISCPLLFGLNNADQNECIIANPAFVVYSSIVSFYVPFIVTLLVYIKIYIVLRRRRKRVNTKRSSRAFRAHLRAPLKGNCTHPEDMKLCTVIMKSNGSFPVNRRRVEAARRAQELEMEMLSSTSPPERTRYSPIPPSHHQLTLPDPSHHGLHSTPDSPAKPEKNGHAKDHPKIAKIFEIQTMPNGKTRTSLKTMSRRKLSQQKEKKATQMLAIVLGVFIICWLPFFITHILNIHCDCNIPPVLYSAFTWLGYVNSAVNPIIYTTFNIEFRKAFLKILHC

By ED50 is commonly meant the midpoint of the dose-response relation. Usually TD50 stands for the dose at which the toxic effect under study appears in half of the subjects. Consider `Cl.NCc1ccc(OCc2cccc(OC(F)(F)F)c2)cc1`, for which, in the data set on Mus musculus [1], the outcome was Active. Further, the ED50 was 50 mg/kg in the data set with Mus musculus [2] and 28 mg/kg with Mus musculus [3]. The TD50 at 0.25 h in data set [4] was 92 mg/kg.

One may read the inhibition as the relative decrease from the control value, in per cent. As for `Cl.NCc1ccc(OCc2cccc(Cl)c2)cc1`, the ED50 in the data set on Mus musculus [5] was more than 180 mg/kg; in the data set with Mus musculus [8], 54 mg/kg. Also, in [6], the inhibition is -1.9%. Besides, the outcome in the data set with Mus musculus [7] was Active. The TD50 at 0.25 h in data set [4] was 160 mg/kg.

Turning to `Cl.NCc1ccc(OCc2ccc(F)cc2)cc1`, the inhibition in [9] is -2.5%; in [6], 0.2%; in [11], -7.5%. The ED50 with Mus musculus [8] was less than 100 mg/kg. Further, in data set [10], the TD50 was more than 100 mg/kg.

For the molecule `Cl.NCc1ccc(OCc2cccc(F)c2)cc1`, the inhibition was 3.2% in [12] and -9.1% in [6]. Further, the outcome in the data set with Mus musculus [13] was Active. Besides, the figures for the ED50 with Rattus norvegicus [14] and in the data set on Mus musculus [15] were more than 30 mg/kg and less than 100 mg/kg, respectively. Further, the TD50 in data set [10] is more than 100 mg/kg.

Regarding `Cl.NCc1ccc(OCc2ccccc2)cc1`, the inhibition amounted to 12.4% in data set [12] and 12.8% in data set [11]. Moreover, the ED50 with Rattus norvegicus [14] was more than 30 mg/kg; with Mus musculus [16] it was 30 mg/kg; with Mus musculus [17], more than 100 mg/kg. Besides, the TD50 in [18] was 100 mg/kg.

As to `Cl.NCc1ccc(OCc2ccc(Cl)cc2)cc1`, the inhibition in [9] was -6.7%; in data set [6] it was -6.6%; in data set [11] it was -9.4%. In addition, the ED50 with Rattus norvegicus [14] is more than 30 mg/kg; in the data set with Mus musculus [8], less than 100 mg/kg. Further, the TD50 in data set [10] is more than 100 mg/kg.

As to `Cl.NCc1ccc(OCc2ccc(OC(F)(F)F)cc2)cc1`, the inhibition in data set [12] came out at 5.3%. Also, the ED50 with Mus musculus [3] is less than 100 mg/kg. For the same molecule, in data set [10], the TD50 is more than 100 mg/kg.

For `Cl.NCc1ccc(OCc2ccccc2F)cc1`, the inhibition is -7.7% in data set [9] and 7.4% in [12]. For the same molecule, the results for the ED50 in the data set on Rattus norvegicus [14], in the data set with Mus musculus [16] and in the data set on Mus musculus [3] were more than 30 mg/kg, 30 mg/kg and 30 mg/kg, respectively. For the same molecule, in data set [18], the TD50 is 100 mg/kg.

As to `Cl.NCc1ccc(OCc2ccccc2OC(F)(F)F)cc1`, the Activity in the data set filed under Rattus norvegicus [19] is 15.3 mV; in [23], “Toxic”. In addition, the inhibition in data set [9] is -8.8%; in [12], 12.7%; in data set [6], 6.5%; in data set [11] it was -9.7%. Moreover, the TD50 at 0.5 h in data set [20] stood at 81 mg/kg. Moreover, the figures for the ED50 with Mus musculus [5], in the data set on Mus musculus [8] and with Rattus norvegicus [24] were more than 80 mg/kg, 20 mg/kg and 18 mg/kg, respectively. The same molecule had a V1/2 in the data set filed under Rattus norvegicus [21] of -66.4 mV. The inhibition result in the data set filed under Rattus norvegicus [22] is “inactive”. Moreover, the TD50 at 0.25 h in [4] was determined as 64 mg/kg.

These data come from ChEMBL document CHEMBL3091364, “Benzyloxybenzylammonium chlorides: Simple amine salts that display anticonvulsant activity” (Bioorg Med Chem, 2013).
